Screening results from PubChem.
Shown are actives, neighbours in structure and some others; about 2.9% of the full set was active somewhere.
SUMO Mot1 rescue: yeast Mot1-301 growth rescue at high temperature, primary screen, SUMOylation pathway inhibitor project, S. cerevisiae, ATP luminescence, 38.5C; actives 1% (n = 320,000); growth rescue, % at 18.8 µM; S. cerevisiae Mot1-301 growth rescue; percent above DMSO median, 100 means doubled; AID 2716, 2010;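 active = every valid replicate shows activation above 250% relative to neutral control wells; inactive = the rest, any valid replicate at or below 250%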;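 note: OY570 slx delta 5 strain wells were the positive control but not used for scaling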
NALP1 yeast inh: NALP1 inflammasome inhibitors in reconstituted yeast, colorimetric, S. cerevisiae, triplicate retest; S. cerevisiae NALP1/ASC/caspase-1 growth, X-gal OD620, 72 h; inhibition, % at 10 µM; actives 0.61% (n = 280,000); in the data active = inhibition mostly above about 24%, no sharp cut-off; inactive = mostly below about 32%
VIM-2 inh: VIM-2 metallo-beta-lactamase inhibitors, primary screen, biochemical, epi-absorbance readout, Pseudomonas aeruginosa enzyme | purified VIM-2, nitrocefin hydrolysis, epi-absorbance fluorescence | inhibition, % at 5.6 µM | actives 0.89% (n = 290,000) | AID 1527, 2009;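 active = inhibition above the mean of all tested compounds plus 3 SD, cutoff set per screening run, cut at about 7.5% in these data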;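 note: red hydrolysis product quenches plate fluorescence so inhibitors raise well fluorescence; 0% = enzyme with DMSO and 100% = DMSO without enzyme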
FID counter: compounds displacing fluorescent DNA intercalator, primary screen, artefact control for HCV NS3 helicase inhibitor project, biochemical, FID fluorescence; DNA fluorescent intercalator displacement; inhibition, % at 7.9 µM; actives 0.17% (n = 290,000); AID 1845, 2009; in the data active = inhibition above about 37%;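 note: 0% = vehicle and 100% = reference compound; higher means more ethidium bromide displaced from hairpin DNA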
UBC9 SUMO inh: inhibitors of in vitro SUMOylation cascade, primary screen, biochemical, HTRF, uHTS; SUMO-conjugating enzyme UBC9 (Homo sapiens), P63279; HTRF SUMOylation assay, SAE1/SAE2 + UBC9; actives 0.36% (n = 290,000); inhibition, % at 35 µM; in the data active = inhibition above about 50%, passing the limit was not always enough
Target sequence (P63279 whole entry, looked up): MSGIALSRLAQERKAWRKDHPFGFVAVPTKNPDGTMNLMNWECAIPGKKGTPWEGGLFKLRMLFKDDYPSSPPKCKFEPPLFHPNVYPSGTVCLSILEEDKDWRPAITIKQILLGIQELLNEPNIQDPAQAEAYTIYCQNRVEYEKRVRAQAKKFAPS
IMP-1 inhibitor: IMP-1 metallo-beta-lactamase inhibitors, primary screen, biochemical, epi-absorbance readout, Pseudomonas aeruginosa enzyme. inhibition, % at 5.6 µM. purified IMP-1, nitrocefin hydrolysis, epi-absorbance fluorescence. AID 1556, 2009. actives 0.45% (n = 290,000);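 active = inhibition above the mean plus 3 SD of all compounds in the same screening run, cut at about 4.5% in these data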;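 note: 0% = IMP-1 with DMSO and 100% = DMSO wells lacking enzyme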
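Material – recombinant IMP-1 enzyme, purified · Amount – IMP-1 0.2 nM before substrate addition · Medium – HEPES buffer pH 7.1 with ZnSO4 and Brij 35 · Timing – 25 °C, 15 min preincubation, 25 min reaction · Measured by – plate fluorescence quenching by hydrolysis product, ex 480/em 530 nm · Read-out – percent enzyme inhibition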
Yeast Mot1 SUMO: growth restoration of Mot1-301 yeast on galactose, dose response, SUMO pathway inhibitor project, whole organism, S. cerevisiae, ATP luminescence, cherry-picked samples | S. cerevisiae Mot1-301 galactose growth, 24 h; -100 = growth of slx-deleted rescue strain | shares compounds with SUMO Mot1 rescue | 2,300 tested, under 10 active | growth activity, percent, % at 42 µM;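 active = Signal drops as the depositor expects, and the fitted half-maximal dose is no more than ten times the top valid tested dose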;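 note: more negative values mean stronger growth rescue toward the control strain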
Active calls of the source: *; [ ] = dose if it differs, or a comment.

What do the screens show for `CNC(=O)c1ccccc1S(=O)c1ccccc1COC(C)=O` (centres undefined)?
SUMO Mot1 rescue: 384*; VIM-2 inh: -4; FID counter: 0; UBC9 SUMO inh: 12; IMP-1 inhibitor: -4; Yeast Mot1 SUMO: 0

What do the screens show for `COc1ccccc1CCNC(=O)c1cc(-c2ccncc2)nc2ccc(Br)cc12`?
NALP1 yeast inh: -33; VIM-2 inh: 2; FID counter: -6; UBC9 SUMO inh: 23; IMP-1 inhibitor: -1

Results for OC1(c2nc3ccccc3[nH]2)CCCCC1 ?
SUMO Mot1 rescue: -13

How did COC(=O)c1ccc(C)c(NC(=O)CN(c2ccccc2)S(=O)(=O)N(C)C)c1 do in these assays?
SUMO Mot1 rescue: -19; NALP1 yeast inh: 18; VIM-2 inh: -2; FID counter: -18; UBC9 SUMO inh: 12; IMP-1 inhibitor: -2

Results for Cn1nc(C(C)(C)C)c(NC(=O)c2ccc(F)cc2)c1C(C)(C)C ?
SUMO Mot1 rescue: 8; NALP1 yeast inh: 29; VIM-2 inh: -1; FID counter: -1; UBC9 SUMO inh: 6; IMP-1 inhibitor: -3

Results for COc1ccc(NC(=O)CN(C)C(=O)CCC(=O)c2ccc(C)cc2)cc1 ?
SUMO Mot1 rescue: 4

Results for CCCCOc1ccc(C(=O)Nc2ccc(N3CCN(C)CC3)cc2)cc1 ?
SUMO Mot1 rescue: active; NALP1 yeast inh: -7; VIM-2 inh: 0; FID counter: 15; UBC9 SUMO inh: 5; IMP-1 inhibitor: -5; Yeast Mot1 SUMO: 0

How did CCCCn1c(N)c(N(CC(C)C)C(=O)CSCC(=O)Nc2cccc(C)c2)c(=O)[nH]c1=O do in these assays?
SUMO Mot1 rescue: 366*; Yeast Mot1 SUMO: 0

How did Cc1ccccc1CSc1n[nH]c(NS(=O)(=O)c2ccccc2)n1 do in these assays?
SUMO Mot1 rescue: active; NALP1 yeast inh: 17; VIM-2 inh: -2; FID counter: -15; UBC9 SUMO inh: -2; IMP-1 inhibitor: -2; Yeast Mot1 SUMO: 0[21 µM]

Results for CC1(C)CC(=O)C(C2=NC3(CCCCCC3)Cc3ccccc32)=C(O)C1 ?
SUMO Mot1 rescue: -3; NALP1 yeast inh: 11; VIM-2 inh: 1; FID counter: -41; UBC9 SUMO inh: 24; IMP-1 inhibitor: 0

What do the screens show for `COc1ccc(-c2cc(C(F)(F)F)n3ncc(C(=O)O)c3n2)cc1OC`?
SUMO Mot1 rescue: 367*; NALP1 yeast inh: 3; VIM-2 inh: -2; FID counter: -3; UBC9 SUMO inh: -10; IMP-1 inhibitor: -4; Yeast Mot1 SUMO: 0

How did CN(C)C(=O)c1c2c(nc3ccccc13)CCCC2 do in these assays?
SUMO Mot1 rescue: active; NALP1 yeast inh: 10; VIM-2 inh: -4; FID counter: 8; UBC9 SUMO inh: -9; IMP-1 inhibitor: -3; Yeast Mot1 SUMO: 0

What do the screens show for `COc1cc(C2c3c([nH]c(=O)[nH]c3=O)Nc3ccc4ccccc4c32)ccc1O` (centres undefined)?
SUMO Mot1 rescue: 14; NALP1 yeast inh: 3; VIM-2 inh: -1; FID counter: -26; UBC9 SUMO inh: 10; IMP-1 inhibitor: -3

What do the screens show for `COc1ccc(CN2CNc3c(c(=O)n(C)c(=O)n3C)C2)cc1`?
SUMO Mot1 rescue: 1; NALP1 yeast inh: 31; VIM-2 inh: -2; FID counter: 0; UBC9 SUMO inh: -7; IMP-1 inhibitor: -1

Results for CCOc1ccc(CN(C)C(C)C(=O)NCc2ccccc2)cc1 (centres undefined) ?
SUMO Mot1 rescue: 401*; NALP1 yeast inh: 4; VIM-2 inh: -5; FID counter: -2; UBC9 SUMO inh: 6; IMP-1 inhibitor: -3; Yeast Mot1 SUMO: 0

Results for CCc1noc(C)c1C(=O)Nc1nc(-c2ccc(OC)cc2OC)cs1 ?
SUMO Mot1 rescue: 3

How did COc1ccc(S(=O)(=O)NCC(=O)N(CC(=O)NCC2CCCO2)c2ccccc2C)cc1 (centres undefined) do in these assays?
SUMO Mot1 rescue: 921*; NALP1 yeast inh: 13; VIM-2 inh: -2; FID counter: -28; UBC9 SUMO inh: -15; IMP-1 inhibitor: -2; Yeast Mot1 SUMO: 1

What do the screens show for `CCCS(=O)(=O)N1CCC(C(=O)N2CCc3ccccc3C2)CC1`?
SUMO Mot1 rescue: 397*; NALP1 yeast inh: -4; VIM-2 inh: 0; FID counter: -15; UBC9 SUMO inh: 2; IMP-1 inhibitor: -1; Yeast Mot1 SUMO: 0

How did COc1ccccc1NS(=O)(=O)c1cc(NC(=O)CN2C(=O)NC3(CCCC3)C2=O)ccc1C do in these assays?
SUMO Mot1 rescue: -11

What do the screens show for `Clc1ccc2[nH]cc(-c3nnnn3-c3ccc4ccccc4c3)c2c1`?
SUMO Mot1 rescue: -6; NALP1 yeast inh: 44; VIM-2 inh: 0; FID counter: 5; UBC9 SUMO inh: -14; IMP-1 inhibitor: -2

Results for Cc1ccc(CNC(=O)c2ccc3c(c2)NC(=O)CS3)cc1 ?
SUMO Mot1 rescue: -6; NALP1 yeast inh: 0; VIM-2 inh: -5; FID counter: -20; UBC9 SUMO inh: 0; IMP-1 inhibitor: -2

What do the screens show for `Cc1ccc(C)c(NC(=S)NC(=O)c2cncc(Br)c2)c1`?
SUMO Mot1 rescue: 571*; Yeast Mot1 SUMO: 0

How did CCOC(=O)c1ccccc1NC(=O)CSc1nc(N)cc(N)n1 do in these assays?
SUMO Mot1 rescue: 10; NALP1 yeast inh: -56; VIM-2 inh: -1; FID counter: -6; UBC9 SUMO inh: 17; IMP-1 inhibitor: -4

How did COc1ccc2c(CC(=O)Nc3ccc(OC)c(NS(=O)(=O)c4ccc(F)cc4)c3)coc2c1 do in these assays?
SUMO Mot1 rescue: 560*; NALP1 yeast inh: 19; VIM-2 inh: -2; FID counter: -10; UBC9 SUMO inh: -5; IMP-1 inhibitor: -3; Yeast Mot1 SUMO: -1

Results for Cc1cccc(N2CCN(CCCNC(=O)c3ccc(NC(=O)C4=CSCCO4)cc3)CC2C)c1 (centres undefined) ?
SUMO Mot1 rescue: 445*; NALP1 yeast inh: 23; VIM-2 inh: 0; FID counter: 16; UBC9 SUMO inh: 2; IMP-1 inhibitor: -1; Yeast Mot1 SUMO: 0
